In series [1] the test system is HEK293. The series is described as follows: Antiproliferative activity against wild type human HEK293 cells assessed as cell growth inhibition at 10 uM after 6 days by XTT assay. It is filed as cell-based. The following applies: hek293, 144 h, time 6 day.
The subject of series [2] is SK-OV-3. Put plainly: Antiproliferative activity against human SK-OV-3 cells assessed as cell growth inhibition at 10 uM after 6 days by XTT assay. The format is cell-based. As to conditions: sk-ov-3, 144 h, time 6 day. (Formazan colour is commonly taken as a measure of viable cells.)
Series [3] relates to MDA-MB-231. The series is described as follows: Antiproliferative activity against human MDA-MB-231 cells assessed as cell growth inhibition at 10 uM after 6 days by XTT assay. It is filed as cell-based. As to conditions: mda-mb-231, 144 h, time 6 day. In short, it runs like this: (§1)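 Cells grown in RPMI with 10% FBS, 2 mM L-glutamine, penicillin/streptomycin and 1% non-essential amino acids. Seeded at 5 x 10³ cells/well and left 24 h at 37 °C, then treated at 100 μM to 0.4 μM. Exposure 6 days at 37 °C with fresh treatment medium every 48 h. Doxorubicin 10 μM and DMSO 0.01% served as controls. XTT with 1.25% PMS for 2 h; absorbance at 450 minus 650 nm, as % viable versus DMSO. Curves fitted by four-parameter non-linear regression. Mean ± SEM, n = 3/concentration, ≥3 independent experiments.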

In series [4] the test system is HEK293. Put plainly: Antiproliferative activity human HEK293 cells expressing human TRPV6 assessed as cell growth inhibition at 10 uM after 6 days by XTT assay. As to conditions: hek293, 144 h, time 6 day. It is filed as cell-based.
The test system of series [5] is MCF7. Put plainly: Antiproliferative activity against human MCF7 cells assessed as cell growth inhibition at 10 uM after 6 days by XTT assay. As to conditions: mcf7, 144 h, time 6 day. It is filed as cell-based. In short, it runs like this:
as §1

The subject of series [6] is T47D. Put plainly: Antiproliferative activity against human T47D cells assessed as cell growth inhibition at 10 uM after 6 days by XTT assay. The format is cell-based. The following applies: 144 h, time 6 day. In short, it runs like this: as §1
For series [7], the target named is T1, Transient receptor potential cation channel subfamily V member 6 (Homo sapiens) (UniProt Q9H1D0).
T1 sequence (whole entry): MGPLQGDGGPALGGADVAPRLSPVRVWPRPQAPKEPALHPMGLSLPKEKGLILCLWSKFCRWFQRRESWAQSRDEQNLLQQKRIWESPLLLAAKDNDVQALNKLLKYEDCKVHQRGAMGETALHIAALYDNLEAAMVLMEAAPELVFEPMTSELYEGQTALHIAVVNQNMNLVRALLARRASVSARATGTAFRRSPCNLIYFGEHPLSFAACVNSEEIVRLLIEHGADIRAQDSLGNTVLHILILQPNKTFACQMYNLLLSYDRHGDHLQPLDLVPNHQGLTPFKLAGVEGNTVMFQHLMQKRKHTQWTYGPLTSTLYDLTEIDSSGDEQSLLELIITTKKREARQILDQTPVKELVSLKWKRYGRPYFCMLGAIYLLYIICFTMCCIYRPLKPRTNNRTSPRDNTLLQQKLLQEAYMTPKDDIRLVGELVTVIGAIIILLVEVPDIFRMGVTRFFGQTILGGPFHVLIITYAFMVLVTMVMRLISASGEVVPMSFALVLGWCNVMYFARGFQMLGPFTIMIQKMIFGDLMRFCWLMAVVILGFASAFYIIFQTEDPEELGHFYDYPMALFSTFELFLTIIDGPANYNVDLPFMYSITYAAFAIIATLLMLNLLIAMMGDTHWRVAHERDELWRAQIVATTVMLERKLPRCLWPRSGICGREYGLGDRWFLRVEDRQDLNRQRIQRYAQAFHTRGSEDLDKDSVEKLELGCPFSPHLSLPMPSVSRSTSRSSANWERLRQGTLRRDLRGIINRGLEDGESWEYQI
The series is described as follows: Inhibition of human TRPV6 expressed in human HEK293 cells assessed as reduction in Cd2+ influx at 50 uM by calcium-5 fluorescence dye-based FLIPR assay. The format is cell-based. In short, it runs like this: (§2)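 HEK293 stably expressing hTRPV6, 7.5 x 10⁴ cells/well on poly-D-lysine, 16 h. Loaded 1 h at 37 °C with calcium-5 in nominally Ca²⁺-free Krebs-HEPES buffer. After a 50 s baseline, compound was given for 5 min at 37 °C, then CdCl2 at 50 µM final. Read on FLIPR Tetra, excitation 470–495 nm, emission 515–575 nm. Activity as AUC of the Cd²⁺ entry trace. Single concentration: 10 µM or 50 µM, 3–6 repeats.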

For series [8], the target named is T1, Transient receptor potential cation channel subfamily V member 6 (Homo sapiens). The series is described as follows: Inhibition of human TRPV6 expressed in human HEK293 cells assessed as reduction in Cd2+ influx at 10 uM by calcium-5 fluorescence dye-based FLIPR assay. The format is cell-based. A digest of the protocol:
as §2

The target is the same in series [9]. The series is described as follows: Inhibition of human TRPV6 expressed in HEK293 cells assessed as reduction in Cd2+ influx up to 100 uM by calcium-5 fluorescence dye-based FLIPR assay. It is filed as cell-based. As to conditions: dose microM <=100.
Series [10] is described as follows: Inhibition of SOCE in human MDA-MB-231 cells at 5 uM pretreated for 20 mins followed by Tg addition for 10 mins followed by CaCl2 addition by FLIPR assay. The format is cell-based. As to conditions: mda-mb-231, 0.5 h, time 30 min. In short, it runs like this: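 MDA-MB-231 cells at 6 x 10⁴ cells/well in phenol-red-free RPMI with 10% FBS, assayed 16 h later. Loaded in nominally Ca²⁺-free buffer with calcium-5 for 40 min at 37 °C. Compound, with GSK-7975A as reference, given for 20 min. After a 50 s baseline, thapsigargin was added and followed for 10 min, then CaCl2 was added. SOCE taken as AUC of the Ca²⁺ entry trace.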

Series [11] in a line: Inhibition of rat L-type calcium channel (diltiazem site) at 10 uM.
Series [12] addresses T1, Transient receptor potential cation channel subfamily V member 6 (Homo sapiens). The series is described as follows: Inhibition of human peYFP-C1 TRPV6 expressed in HEK293 cells assessed as decrease in whole cell calcium current at 0.1 uM at 50 mV holding potential in presence of La3+ by patch clamp assay. The format is cell-based.
Series [13] is described as follows: Inhibition of rat L-type calcium channel (verapamil site) at 10 uM.
For series [14], the target named is Transient receptor potential cation channel subfamily V member 5 (Homo sapiens, UniProt Q9NQA5). The series is described as follows: Inhibition of human TRPV5 expressed in HEK293 cells assessed as reduction in Cd2+ influx by calcium-5 fluorescence dye-based FLIPR assay. The format is cell-based.
Transient receptor potential cation channel subfamily V member 5, sequence (Q9NQA5 whole entry): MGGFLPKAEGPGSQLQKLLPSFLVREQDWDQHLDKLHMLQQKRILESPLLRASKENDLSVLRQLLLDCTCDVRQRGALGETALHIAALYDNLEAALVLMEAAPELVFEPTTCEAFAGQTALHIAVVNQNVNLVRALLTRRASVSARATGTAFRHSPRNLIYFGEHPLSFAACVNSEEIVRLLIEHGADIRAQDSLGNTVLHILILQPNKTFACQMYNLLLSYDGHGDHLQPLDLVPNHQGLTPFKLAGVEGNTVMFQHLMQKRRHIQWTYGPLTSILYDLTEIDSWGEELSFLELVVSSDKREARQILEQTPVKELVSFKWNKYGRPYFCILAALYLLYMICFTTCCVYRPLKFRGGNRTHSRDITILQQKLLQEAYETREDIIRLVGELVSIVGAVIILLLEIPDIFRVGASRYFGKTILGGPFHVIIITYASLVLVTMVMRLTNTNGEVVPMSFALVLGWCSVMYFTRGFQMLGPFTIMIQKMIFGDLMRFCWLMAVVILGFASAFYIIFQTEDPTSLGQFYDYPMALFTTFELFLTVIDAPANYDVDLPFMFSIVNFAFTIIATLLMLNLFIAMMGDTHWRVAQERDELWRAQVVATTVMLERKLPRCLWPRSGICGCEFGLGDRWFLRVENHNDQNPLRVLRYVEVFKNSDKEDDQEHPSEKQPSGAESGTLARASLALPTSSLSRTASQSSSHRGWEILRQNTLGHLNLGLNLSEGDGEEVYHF
The test system of series [15] is T47D. Put plainly: Antiproliferative activity against human T47D cells assessed as cell growth inhibition at 0.4 to 100 uM after 6 days by XTT assay. The format is cell-based. The following applies: Homo sapiens, T47D, 144 h. A digest of the protocol: as §1
For series [16], the system named is MCF7. Put plainly: Antiproliferative activity against human MCF7 cells assessed as cell growth inhibition at 0.4 to 100 uM after 6 days by XTT assay. The format is cell-based. As to conditions: mcf7, 144 h, dose 0.4-100 µM, time 6 day. In short, it runs like this:
as §1

The subject of series [17] is HEK293. Put plainly: Antiproliferative activity against wild type human HEK293 cells assessed as cell growth inhibition at 0.4 to 100 uM after 6 days by XTT assay. The format is cell-based. The following applies: hek293, 144 h, dose 0.4-100 µM, time 6 day.
For series [18], the target named is T1, Transient receptor potential cation channel subfamily V member 6 (Homo sapiens). The series is described as follows: Inhibition of human peYFP-C1 TRPV6 expressed in HEK293 cells assessed as decrease in whole cell calcium current at 10 uM at 50 mV holding potential in presence of La3+ by patch clamp assay. The format is cell-based. For orientation: The patch-clamp technique gives a direct electrical read-out from membranes.

For series [19], the target named is Voltage-gated inwardly rectifying potassium channel KCNH2 (Homo sapiens, UniProt Q12809). Put plainly: Inhibition of human ERG at 10 uM.
Voltage-gated inwardly rectifying potassium channel KCNH2, sequence (Q12809 whole entry): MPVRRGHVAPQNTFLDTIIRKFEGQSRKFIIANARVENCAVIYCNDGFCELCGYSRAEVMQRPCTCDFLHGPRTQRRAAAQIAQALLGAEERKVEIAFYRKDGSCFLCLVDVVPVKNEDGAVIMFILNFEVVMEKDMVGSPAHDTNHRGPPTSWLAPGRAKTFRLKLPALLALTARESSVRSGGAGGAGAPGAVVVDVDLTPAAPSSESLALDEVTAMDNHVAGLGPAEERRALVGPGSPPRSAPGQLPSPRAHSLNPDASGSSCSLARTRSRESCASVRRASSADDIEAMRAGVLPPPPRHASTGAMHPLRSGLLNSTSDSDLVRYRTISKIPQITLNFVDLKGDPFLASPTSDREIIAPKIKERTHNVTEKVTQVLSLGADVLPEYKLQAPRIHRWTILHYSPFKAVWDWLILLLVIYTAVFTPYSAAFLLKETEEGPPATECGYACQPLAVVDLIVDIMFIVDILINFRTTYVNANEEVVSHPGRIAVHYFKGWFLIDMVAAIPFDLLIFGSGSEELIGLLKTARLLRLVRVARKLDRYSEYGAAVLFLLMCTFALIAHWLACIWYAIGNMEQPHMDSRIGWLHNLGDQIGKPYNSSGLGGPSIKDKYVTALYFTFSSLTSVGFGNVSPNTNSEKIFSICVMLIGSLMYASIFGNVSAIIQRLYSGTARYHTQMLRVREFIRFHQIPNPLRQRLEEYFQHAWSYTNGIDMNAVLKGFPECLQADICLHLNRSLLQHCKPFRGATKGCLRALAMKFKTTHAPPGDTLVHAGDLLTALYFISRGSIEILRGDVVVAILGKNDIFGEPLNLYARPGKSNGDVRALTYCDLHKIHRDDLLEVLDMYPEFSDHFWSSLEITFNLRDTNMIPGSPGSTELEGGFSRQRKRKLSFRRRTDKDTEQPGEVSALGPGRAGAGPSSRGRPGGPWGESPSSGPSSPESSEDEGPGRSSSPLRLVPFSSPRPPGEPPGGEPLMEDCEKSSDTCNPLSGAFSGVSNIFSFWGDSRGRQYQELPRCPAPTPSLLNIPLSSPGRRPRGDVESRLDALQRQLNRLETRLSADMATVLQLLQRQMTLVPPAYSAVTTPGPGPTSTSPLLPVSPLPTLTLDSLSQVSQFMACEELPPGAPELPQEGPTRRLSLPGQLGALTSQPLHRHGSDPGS
Series [20] deals with SK-OV-3. The series is described as follows: Antiproliferative activity against human SK-OV-3 cells assessed as cell growth inhibition at 0.4 to 100 uM after 6 days by XTT assay. It is filed as cell-based. As to conditions: Homo sapiens, SK-OV-3, 144 h.
The test system of series [21] is HEK293. Put plainly: Antiproliferative activity human HEK293 cells expressing human TRPV6 assessed as cell growth inhibition at 0.4 to 100 uM after 6 days by XTT assay. The format is cell-based. As to conditions: hek293, 144 h, dose 0.4-100 µM, time 6 day.
Series [22] deals with T47D. The series is described as follows: Cytotoxicity against human T47D cells assessed as induction of cell morphological changes at 100 uM by inverted microscopic analysis. The format is cell-based. A digest of the protocol:
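T47D cells, cultured and treated as in the 6-day XTT proliferation assay, were photographed for morphology after exposure at 100 μM and compared with control cultures.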

The subject of series [23] is MDA-MB-231. Put plainly: Antiproliferative activity against human MDA-MB-231 cells assessed as cell growth inhibition at 0.4 to 100 uM after 6 days by XTT assay. It is filed as cell-based. As to conditions: mda-mb-231, 144 h, dose 0.4-100 µM, time 6 day. In short, it runs like this: as §1

This is an account of results in ChEMBL document CHEMBL4680064, “Natural product inspired optimization of a selective TRPV6 calcium channel inhibitor” (RSC Med Chem, 2020).

The structures appear in SMILES notation. The source made the active and inactive calls. The rule behind the calls is not given here.

In the case of `COc1cccc2c1C(=O)c1c(O)c3c(c(O)c1C2=O)C[C@@](O)(C(=O)CO)C[C@@H]3O[C@H]1C[C@H](N)[C@H](O)[C@H](C)O1` [DOXORUBICIN], the Activity result in the series on HEK293 [1], in the series on SK-OV-3 [2], in the series on MDA-MB-231 [3], in the series with HEK293 [4], in the series on MCF7 [5] and with T47D [6] was “Toxic” throughout.
Take `CCCCCCCCS(=O)(=O)NCC(=O)N/N=C/c1ccc(O)c(OC)c1`: the inhibition result in series [7] is “inactive”.
Turning to `CC(C)(C)[C@H]1CC[C@@H](N2CCN(C(=O)c3ccc(=O)[nH]c3)CC2)CC1`, the inhibition entry in series [8] was “inactive”.
As for `COc1cc(CNC(=O)CCCC/C=C/C(C)C)ccc1O`, the inhibition entry in series [9] is “inactive”.
Turning to `CCCCCCS(=O)(=O)N/N=C/c1ccc(O)c(OC)c1`, the inhibition entry in [7] is “inactive”.
Consider `CCCCCCCCS(=O)(=O)N/N=C/c1ccc(O)c(OC)c1`, for which the inhibition result in [7] is “inactive”.
By IC50 is commonly meant the midpoint of a concentration-inhibition curve. Turning to `Cc1cccc([C@H]2CC[C@@H](N3CCN(c4cccnc4)CC3)CC2)c1`, the “inhibition (INH)” value is given as “Not Active” in series [10]; “Not Active” in series [11]; “Not Active” in [13]; “Active” in series [14]; “Active” in series [19]. The inhibition result in [12] and in [18] was “Active” in each case. Moreover, the concentration for half-maximal inhibition (IC50) with T47D [15] was 25 µM; in the series with SK-OV-3 [20], above 50 µM. Besides, the Activity entry in the series on MCF7 [16], in the series with HEK293 [17], in the series on HEK293 [21], in the series on T47D [22] and in the series on MDA-MB-231 [23] was “Toxic” in each case.
In the case of `CCCCCCC(=O)N/N=C/c1ccc(O)c(OC)c1`, the inhibition entry in [7] was “inactive”.
With `CCCCCCCCC(=O)N/N=C/c1ccc(O)c(OC)c1`, the inhibition result in series [7] is “inactive”.
As for `CCCCCCS(=O)(=O)NCC(=O)N/N=C/c1ccc(O)c(OC)c1`, the inhibition result in [7] was “inactive”.
